In general, inhibition refers to the drop in the measured response relative to a control, in per cent. The IC50 is the concentration that gives 50% inhibition.

The results in this text go back to ChEMBL document CHEMBL1138293, “Novel peptide inhibitors of human secretory phospholipase A2 with antiinflammatory activity: solution structure and molecular modeling” (J Med Chem, 2007).

For data set [1], the species on record is Homo sapiens. The data set is described as follows: Inhibition of human recombinant synovial PLA2 by at 5 uM. A digest of the protocol: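 Single peptide concentration of 5 µM against purified human synovial type IIA sPLA2 (0.85 pmol), with [3H]arachidonate-labeled E. coli membranes as substrate in 100 mM Tris-HCl, 25 mM CaCl2, pH 7.5. Released label was counted by liquid scintillation, in triplicate. Results are % inhibition relative to enzyme preincubated with buffer alone; groups were compared by one-way ANOVA with Dunnett's test.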

Data set [2] is described as follows: Inhibition of human recombinant synovial PLA2. An outline of the steps:
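Purified human synovial type IIA sPLA2 (0.85 pmol) was preincubated with peptide (1-250 range) and then reacted with [3H]arachidonate-labeled E. coli membranes in 100 mM Tris-HCl, 25 mM CaCl2, pH 7.5. Released [3H]arachidonate was counted by liquid scintillation, in triplicate. IC50 (mean ± SD) was obtained from sigmoid curves by nonlinear regression of % inhibition versus buffer-only control.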

Data set [3] is filed under the species Homo sapiens. Put plainly: Inhibition of IL-1-beta-induced sPLA2 production in human RASFs at 5 uM by ELISA. In kind it is functional. An outline of the steps: (§1)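 Primary synovial fibroblasts from three RA knee-replacement patients, passages 3-8, grown to confluence and serum-starved 16 h. Cells were preincubated 1 h at 37 °C with 5 µM peptide or vehicle (0.1% DMSO final), then given hrIL-1β 10 ng/mL for 24 h. Supernatants were stored at -20 °C, and type IIA sPLA2 or MMP-1/-2/-9 was measured by ELISA in triplicate.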
Background: ELISA stands for enzyme-linked immunosorbent assay.

Data set [4] is described as follows: Toxicity against human RASF at 1 to 10 uM after 24 hrs. A digest of the protocol: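 Primary RA synovial fibroblasts (passages 3-8) were exposed to peptide at 1, 5 and 10 µM for 24 h. Viability was read by the XTT cell proliferation assay.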
For data set [5], the species on record is Homo sapiens. Put plainly: Inhibition of IL-1-beta-induced MMP1 levels in human RASFs after 1 hr by ELISA. The class given is functional. An outline of the steps: as §1
The species entered for data set [6] is Homo sapiens. Put plainly: Inhibition of IL-1-beta-induced MMP2 levels in human RASFs after 1 hr by ELISA. The class given is functional. A digest of the protocol: as §1
For data set [7], the species on record is Homo sapiens. The data set is described as follows: Inhibition of IL-1-beta-induced MMP9 levels in human RASFs after 1 hr by ELISA. The class given is functional. An outline of the steps:
as §1

The species named for data set [8] is Homo sapiens. The data set is described as follows: Effect on IL-1-beta-stimulated TIMP2 production in human RASFs. The class given is functional.
Data set [9] is filed under the species Homo sapiens. The data set is described as follows: Inhibition of IL-1-beta-induced sPLA2 production in human RASFs by ELISA. In kind it is functional. An outline of the steps:
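RA synovial fibroblasts (passages 3-8, serum-starved 16 h) were preincubated 1 h at 37 °C with peptide (1, 2.5, 5 or 10 µM) or vehicle (0.1% DMSO final), then cultured a further 24 h with or without IL-1β 10 ng/mL. Supernatant sPLA2-IIA was measured by EIA in triplicate; mean ± SD from a representative of three RASF lines.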

Data set [10] is filed under the species Homo sapiens. Put plainly: Inhibition of IL-1-beta-induced MMP1 gene expression in human RASFs by QRT-PCR. The class given is functional. An outline of the steps: (§2)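 Primary synovial fibroblasts from three RA patients (passages 3-8), grown to confluence in DMEM/10% FBS and serum-starved 16 h. Preincubated 1 h with 5 µM peptide or vehicle (0.1% DMSO final), then stimulated 24 h with hrIL-1β 10 ng/mL. Cells from 3 flasks pooled per group, total RNA isolated and DNase-treated, then transcripts quantified by qRT-PCR. Unstimulated cells served as controls.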

The species entered for data set [11] is Homo sapiens. Put plainly: Inhibition of IL-1-beta-induced MMP2 gene expression in human RASFs by QRT-PCR. In kind it is functional. A digest of the protocol:
as §2

For data set [12], the species on record is Homo sapiens. Put plainly: Inhibition of IL-1-beta-induced MMP9 gene expression in human RASFs by QRT-PCR. The class given is functional. An outline of the steps: as §2
Data set [13] is filed under the species Homo sapiens. The data set is described as follows: Inhibition of IL-1-beta-induced sPLA2 gene expression in human RASFs by QRT-PCR. The class given is functional. An outline of the steps: as §2
The species named for data set [14] is Homo sapiens. Put plainly: Inhibition of IL-1-beta-induced TIMPs gene expression in human RASFs by QRT-PCR. The class given is functional. A digest of the protocol: as §2
Data set [15] is filed under the species Oryctolagus cuniculus. Put plainly: Inhibition of IL-1-beta-induced MMP1 gene expression in rabbit HIG82 cells by QRT-PCR. In kind it is functional, cell-based. An outline of the steps:
(§3)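 Rabbit HIG-82 fibroblast-like synoviocytes were grown in Ham's F-12/10% FBS to 80% confluence. They were serum-starved 2 h with or without 5 µM peptide; controls got medium or vehicle (0.1% DMSO). Cells were then stimulated 24 h with rhIL-1β 5 ng/mL, washed in cold PBS, RNA extracted, and transcripts measured by qRT-PCR.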

Data set [16] is filed under the species Oryctolagus cuniculus. Put plainly: Inhibition of IL-1-beta-induced MMP2 gene expression in rabbit HIG82 cells by QRT-PCR. In kind it is functional, cell-based. An outline of the steps: as §3
The species entered for data set [17] is Oryctolagus cuniculus. The data set is described as follows: Inhibition of IL-1-beta-induced MMP9 gene expression in rabbit HIG82 cells by QRT-PCR. In kind it is functional, cell-based. A digest of the protocol: as §3
The species entered for data set [18] is Oryctolagus cuniculus. The data set is described as follows: Inhibition of IL-1-beta-induced sPLA2 gene expression in rabbit HIG82 cells by QRT-PCR. In kind it is functional, cell-based. A digest of the protocol:
as §3

Data set [19] is filed under the species Oryctolagus cuniculus. Put plainly: Inhibition of IL-1-beta-induced TIMPs gene expression in rabbit HIG82 cells by QRT-PCR. The class given is functional, cell-based. An outline of the steps:
as §3

Calls of active or inactive are those of the source. The calls are words filed in the database; no cut-off is given here.

For H-IHVWDGV-OH, the inhibition in the data set listed under Homo sapiens [1] was determined as 35.4%. In addition, the 50% inhibitory concentration (IC50) in data set [2] was 6.21 µM.
For `CC[C@H](C)[C@@H](NC(=O)[C@@H](N)CC(=O)O)C(=O)N[C@@H](Cc1cnc[nH]1)C(=O)N[C@H](C(=O)N[C@@H](Cc1c[nH]c2ccccc12)C(=O)N[C@@H](CC(=O)O)C(=O)NCC(=O)N[C@H](C(=O)O)C(C)C)C(C)C`, in the data set filed under Homo sapiens [1], the inhibition worked out at 45.9%. Moreover, in data set [2], the 50% inhibitory concentration (IC50) was determined as 5.75 µM.
In the case of `CCc1c(C(=O)C(N)=O)c2c(OCC(=O)O)cccc2n1Cc1ccccc1` [VARESPLADIB], the outcome in the data set listed under Homo sapiens [3], in the data set listed under Homo sapiens [5], in the data set listed under Homo sapiens [6] and in the data set filed under Homo sapiens [7] was Active. Further, the Activity entry in data set [4] is recorded as “Non-toxic”. In addition, in the data set filed under Homo sapiens [8], the outcome was inactive.
For the compound H-LGRVDIHVWDGV-OH, the inhibition in the data set listed under Homo sapiens [1] is 34.2%.
Regarding H-LGRVDIHVWDGVYIR-OH, the inhibition in the data set filed under Homo sapiens [1] is 51%. The IC50 in data set [2] worked out at 5.75 µM.
Consider H-LGRVDIHVWDGVYI-OH, for which the inhibition in the data set listed under Homo sapiens [1] amounted to 49.7%. For the same compound, the IC50 in data set [2] is 5.8 µM.
For `CC[C@H](C)[C@@H](NC(=O)[C@H](CC(=O)O)NC(=O)[C@@H](NC(=O)[C@@H](N)CCCNC(=N)N)C(C)C)C(=O)N[C@@H](Cc1cnc[nH]1)C(=O)N[C@H](C(=O)N[C@@H](Cc1c[nH]c2ccccc12)C(=O)N[C@@H](CC(=O)O)C(=O)NCC(=O)N[C@H](C(=O)O)C(C)C)C(C)C` the same measures were 59.5% and 3.67 µM.
For the compound H-LGRVDIHVWDGVY-OH, in the data set filed under Homo sapiens [1], the inhibition turned out to be 48.7%. Also, the IC50 in [2] worked out at 5.95 µM.
Regarding H-VDIHVWDGVVDIHVWDGV-OH, in the data set listed under Homo sapiens [1], the inhibition came to 74.5%. Besides, the IC50 in data set [2] turned out to be 1.19 µM. In addition, the Activity result was “Dose-dependent effect” in the data set filed under Homo sapiens [9] and “Non-toxic” in data set [4]. Also, the result in the data set listed under Homo sapiens [3], in the data set listed under Homo sapiens [5], in the data set filed under Homo sapiens [6], in the data set filed under Homo sapiens [7], in the data set listed under Homo sapiens [10] and in the data set listed under Homo sapiens [11] was Active. The result in the data set listed under Homo sapiens [12], in the data set listed under Homo sapiens [13], in the data set listed under Oryctolagus cuniculus [15], in the data set filed under Oryctolagus cuniculus [16], in the data set listed under Oryctolagus cuniculus [17] and in the data set listed under Oryctolagus cuniculus [18] was Active. In addition, the outcome in the data set listed under Homo sapiens [8], in the data set listed under Homo sapiens [14] and in the data set listed under Oryctolagus cuniculus [19] was inactive.
Consider H-LGRVDIHVWDGVYIRGR-OH, for which the inhibition in the data set listed under Homo sapiens [1] turned out to be 55.6%. Moreover, the IC50 in [2] was found to be 5.3 µM.
For `CC[C@H](C)[C@@H](NC(=O)[C@H](CC(=O)O)NC(=O)[C@@H](NC(=O)[C@H](CCCNC(=N)N)NC(=O)CN)C(C)C)C(=O)N[C@@H](Cc1cnc[nH]1)C(=O)N[C@H](C(=O)N[C@@H](Cc1c[nH]c2ccccc12)C(=O)N[C@@H](CC(=O)O)C(=O)NCC(=O)N[C@H](C(=O)O)C(C)C)C(C)C`, the inhibition in the data set filed under Homo sapiens [1] is 14.2%.
For H-LGRVDIHVWDGVYIRG-OH, the inhibition in the data set listed under Homo sapiens [1] is 52.4%. Besides, the IC50 in data set [2] was found to be 5.6 µM.
Regarding H-VDIHVWSGV-OH, the inhibition in the data set listed under Homo sapiens [1] was 52.5%. In addition, in data set [2], the IC50 was found to be 5.25 µM.
`CC[C@H](C)[C@@H](NC(=O)[C@H](CC(=O)O)NC(=O)[C@@H](N)C(C)C)C(=O)N[C@@H](Cc1cnc[nH]1)C(=O)N[C@H](C(=O)N[C@@H](Cc1c[nH]c2ccccc12)C(=O)N[C@@H](CC(=O)O)C(=O)NCC(=O)N[C@H](C(=O)O)C(C)C)C(C)C`: in the data set listed under Homo sapiens [1], the inhibition was 56.4%. Further, in data set [2], the IC50 is 3.8 µM.
H-VDIHVWAGV-OH: the inhibition in the data set listed under Homo sapiens [1] came to 48.5%. In data set [2], the IC50 turned out to be 5.45 µM.
On the same counts, the results for H-VDIHVWEGV-OH are 57.6% and 4.95 µM.
